# Results taken from ChEMBL document CHEMBL1126152, “Fluoronaphthyridines as antibacterial agents. 4. Synthesis and structure-activity relationships of 5-substituted-6-fluoro-7-(cycloalkylamino)-1,4-dihydro-4-oxo-1,8- naphthyridine-3-carboxylic acids” (J Med Chem, 1992).
# Experiments:
# [1] = system: Bacteroides fragilis; assay: In vitro for antibacterial activity against […].; assay type: functional
# How it was run: (§1)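 MIC by serial 2-fold broth dilution in nutrient broth with an inoculum of 10^6 CFU/mL. Compound range was 0.0005–250 μg/mL. Plates were incubated 18 h at 37 °C. MIC was taken as the lowest concentration preventing visible growth.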
# [2] = system: Enterococcus faecalis; assay: In vitro for antibacterial activity against Enterococcus faecalis; assay type: functional; how it was run: as §1
# [3] = system: Escherichia coli; assay: In vitro for antibacterial activity against Escherichia coli; assay type: functional; how it was run: as §1
# [4] = system: Enterobacter cloacae; assay: In vitro for antibacterial activity against Enterobacter cloacae; assay type: functional
# [5] = system: Klebsiella pneumoniae; assay: In vitro for antibacterial activity against Klebsiella pneumoniae; assay type: functional; how it was run: as §1
# [6] = system: Morganella morganii; assay: In vitro for antibacterial activity against Morganella morganii; assay type: functional; how it was run: as §1
# [7] = system: Pseudomonas aeruginosa; assay: In vitro for antibacterial activity against Pseudomonas aeruginosa; assay type: functional; how it was run: as §1
# [8] = system: Proteus mirabilis; assay: In vitro for antibacterial activity against Proteus mirabilis; assay type: functional; how it was run: as §1
# [9] = system: Serratia marcescens; assay: In vitro for antibacterial activity against Serratia marcescens; assay type: functional; how it was run: as §1
# [10] = system: Streptococcus pneumoniae; assay: Antibacterial activity against Streptococcus pneumoniae; assay type: functional
# [11] = system: Staphylococcus aureus; assay: Antibacterial activity against Staphylococcus aureus; assay type: functional
# [12] = Solubility was measured at PH - 7.2 buffer
MIC [1],MIC [2],MIC [3],MIC [4],MIC [5],MIC [6],MIC [7],MIC [8],MIC [9],MIC [10],MIC [11],solubility [12],SMILES
1 µg/mL,0.06 µg/mL,0.02 µg/mL,0.03 µg/mL,0.03 µg/mL,0.13 µg/mL,0.25 µg/mL,0.13 µg/mL,0.25 µg/mL,0.008 µg/mL,0.004 µg/mL,,CC(C)(C)n1cc(C(=O)O)c(=O)c2cc(F)c(N3CC[C@H](N)C3)nc21
0.5 µg/mL,0.13 µg/mL,0.008 µg/mL,0.016 µg/mL,0.008 µg/mL,0.06 µg/mL,0.25 µg/mL,0.03 µg/mL,0.06 µg/mL,0.06 µg/mL,0.008 µg/mL,,N[C@H]1CCN(c2nc3c(cc2F)c(=O)c(C(=O)O)cn3-c2ccc(F)cc2F)C1
125 µg/mL,64 µg/mL,1 µg/mL,2 µg/mL,2 µg/mL,8 µg/mL,32 µg/mL,16 µg/mL,16 µg/mL,8 µg/mL,2 µg/mL,,N[C@H]1CCN(c2nc3c(c(-c4ccccc4)c2F)c(=O)c(C(=O)O)cn3C2CC2)C1
1 µg/mL,16 µg/mL,0.5 µg/mL,1 µg/mL,1 µg/mL,4 µg/mL,16 µg/mL,8 µg/mL,1 µg/mL,0.25 µg/mL,0.5 µg/mL,,CCc1c(F)c(N2CCNCC2)nc2c1c(=O)c(C(=O)O)cn2C1CC1
2 µg/mL,2 µg/mL,0.016 µg/mL,0.25 µg/mL,0.03 µg/mL,0.5 µg/mL,2 µg/mL,0.5 µg/mL,0.5 µg/mL,2 µg/mL,0.25 µg/mL,,Cc1c(F)c(N2CC[C@H](N)C2)nc2c1c(=O)c(C(=O)O)cn2C(C)(C)CF
4 µg/mL,1 µg/mL,0.016 µg/mL,0.03 µg/mL,0.03 µg/mL,0.13 µg/mL,1 µg/mL,0.25 µg/mL,0.25 µg/mL,0.25 µg/mL,0.016 µg/mL,,Cc1c(F)c(N2CCNCC2)nc2c1c(=O)c(C(=O)O)cn2-c1ccc(F)cc1F
16 µg/mL,0.13 µg/mL,0.008 µg/mL,0.06 µg/mL,0.016 µg/mL,0.06 µg/mL,0.5 µg/mL,0.13 µg/mL,0.13 µg/mL,0.13 µg/mL,0.03 µg/mL,,Cc1c(F)c(N2CC3CCC2CN3)nc2c1c(=O)c(C(=O)O)cn2C1CC1 (stereo not given)
> 32 µg/mL,2 µg/mL,0.06 µg/mL,0.25 µg/mL,0.06 µg/mL,0.25 µg/mL,4 µg/mL,0.5 µg/mL,0.25 µg/mL,1 µg/mL,0.03 µg/mL,,Cc1c(F)c(N2CCNCC2)nc2c1c(=O)c(C(=O)O)cn2C(C)(C)C
,1 µg/mL,0.06 µg/mL,0.03 µg/mL,0.06 µg/mL,0.06 µg/mL,0.25 µg/mL,0.06 µg/mL,0.25 µg/mL,,0.13 µg/mL,90 µg/mL,O=C(O)c1cn(C2CC2)c2nc(N3CC4CC3CN4)c(F)cc2c1=O (stereo not given)
2 µg/mL,0.25 µg/mL,0.002 µg/mL,0.016 µg/mL,0.004 µg/mL,0.004 µg/mL,0.25 µg/mL,0.03 µg/mL,0.016 µg/mL,0.25 µg/mL,0.016 µg/mL,,N[C@H]1CCN(c2nc3c(cc2F)c(=O)c(C(=O)O)cn3C2CC2)C1
2 µg/mL,1 µg/mL,0.016 µg/mL,0.03 µg/mL,0.03 µg/mL,0.13 µg/mL,0.5 µg/mL,0.06 µg/mL,0.13 µg/mL,0.5 µg/mL,0.03 µg/mL,,O=C(O)c1cn(-c2ccc(F)cc2F)c2nc(N3CCNCC3)c(F)cc2c1=O
